Laboratory results taken from ChEMBL document CHEMBL3286234, “Synthesis, Characterization, and in Vitro Evaluation of a New TSPO-Selective Bifunctional Chelate Ligand” (ACS Med Chem Lett, 2014).
Active and inactive are the calls of the source. The rule behind the calls is not given here.

Tests used:
[1] = test system: C6; assay: Cell cycle arrest in rat C6 cells assessed as proportion of cells at S phase at 0.3 uM after 72 hrs by propidium iodide staining based flow cytometry (reference value: 11.15%); type: functional
[2] = test system: C6; assay: Cell cycle arrest in rat C6 cells assessed as proportion of cells at G2/M phase at 0.3 uM after 72 hrs by propidium iodide staining based flow cytometry (reference value: 28.02%); type: functional
[3] = target: Translocator protein (Rattus norvegicus, UniProt P16257); assay: Displacement of [3H]PK11195 from TSPO in rat C6 cell membrane after 90 mins by radioligand binding assay; type: cell membranes
Sequence of Translocator protein (P16257 whole entry, looked up): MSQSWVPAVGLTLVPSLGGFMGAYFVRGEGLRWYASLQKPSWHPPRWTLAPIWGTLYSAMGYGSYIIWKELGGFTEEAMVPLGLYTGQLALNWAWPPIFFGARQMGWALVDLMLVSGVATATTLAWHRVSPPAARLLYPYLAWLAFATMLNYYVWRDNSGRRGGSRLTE
Method in brief: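 Affinity for TSPO was measured on membrane extracts of C6 glioma cells and reported as Ki (nM).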

[4] = test system: C6; assay: Cell cycle arrest in rat C6 cells assessed as proportion of cells at sub-G1 phase at 0.3 uM after 72 hrs by propidium iodide staining based flow cytometry (reference value: 5.89%); type: functional
[5] = Induction of double strand breaks in supercoiled pET plasmid DNA (unknown origin) at 10 uM pretreated for 2 hrs by agarose gel electrophoresis in absence of CuCl2
Method in brief: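 Compound at 10 μM, without CuCl2, incubated with pET plasmid DNA. Supercoiled, open circular and linear forms resolved on 1% agarose gel stained with ethidium bromide.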

[6] = test system: A2780cisR; assay: Cytotoxicity against human A2780cisR cells assessed as inhibition of cell viability after 72 hrs by MTT assay; type: functional, cell-based
Method in brief: (§1)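 Cells treated across 0.05 to 100 μM and incubated 72 h at 37 °C; IC50 in μM.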

[7] = test system: A2780; assay: Cytotoxicity against cisplatin-sensitive human A2780 cells assessed as inhibition of cell viability after 72 hrs by MTT assay; type: functional, cell-based; conditions: A2780, 72 h; method in brief: as §1
[8] = test system: C6; assay: Cell cycle arrest in rat C6 cells at 10 uM after 24 hrs by propidium iodide staining based flow cytometry; type: functional
Method in brief: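 C6 glioma cells exposed to 10 μM for 24 h, then cell cycle histograms recorded by flow cytometry. Untreated cells served as control.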

[9] = test system: C6; assay: Cytotoxicity against rat C6 cells overexpressing TSPO assessed as inhibition of cell viability after 72 hrs by MTT assay; type: functional, cell-based; conditions: C6, 72 h
Method in brief: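 Cells exposed to drug over 0.05 to 100 μM at 37 °C for 72 h; IC50 reported.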

[10] = test system: A2780cisR; assay: Resistance factor, ratio of IC50 for human A2780cisR cells to IC50 for cisplatin-sensitive human A2780 cells; type: functional
[11] = Induction of double strand breaks in supercoiled pET plasmid DNA (unknown origin) at 0.5 to 10 uM pretreated for 2 hrs by agarose gel electrophoresis in presence of CuCl2 and GSH
Method in brief: (§2)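 Compound preincubated 2 h with CuCl2 (5 equiv) and GSH (50 equiv), then reacted with pET plasmid DNA for 1 h at 37 °C at 0.5, 1, 2 or 10 μM. Forms I, II and III resolved on 1% agarose gel stained with ethidium bromide. Controls were untreated DNA and CuCl2 plus GSH alone.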

[12] = test system: C6; assay: Induction of mitochondrial and nuclear structure modification in rat C6 cells assessed as fragmented nuclei and mitochondria at 10 uM after 24 hrs by MitoTracker Red/DAPI staining based fluorescence microscopy; type: functional, cell-based
Method in brief: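 C6 glioma cells exposed at 10 μM for 24 h, then stained with MitoTracker Red for mitochondria and DAPI for nuclei. Morphology assessed with a digital imaging system. Untreated cells served as control.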

[13] = test system: C6; assay: Cell cycle arrest in rat C6 cells assessed as proportion of cells at G0/G1 phase at 0.3 uM after 72 hrs by propidium iodide staining based flow cytometry (reference value: 54.94%); type: functional
[14] = Induction of single strand breaks in supercoiled pET plasmid DNA (unknown origin) at 0.5 to 10 uM pretreated for 2 hrs by agarose gel electrophoresis in presence of CuCl2 and GSH; method in brief: as §2
[15] = test system: C6; assay: Antiproliferative activity in rat C6 cells assessed as proportion of cells with depolarized mitochondrial membrane potential at 10 uM after 24 hrs by JC-1 staining based flow cytometry (reference value: 0.21%); type: functional
[16] = Induction of double strand breaks in supercoiled pET plasmid DNA (unknown origin) at 10 uM pretreated for 2 hrs by agarose gel electrophoresis in presence of CuCl2 and GSH
Method in brief: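 Ligand (0.5, 1, 2 or 10 μM) preincubated 2 h with CuCl2 (5 equiv) and GSH (50 equiv), then reacted with pET plasmid for 1 h at 37 °C. Products separated on 1% agarose gel stained with ethidium bromide and scored as supercoiled (I), open circular (II) and linear (III) forms.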

| Activity [5] | Activity [11] | Activity [14] | Compound | Activity [1] | Activity [2] | Ki [3] | Activity [4] | IC50 [6] | IC50 [7] | Activity [8] | IC50 [9] | Ratio IC50 [10] | Activity [12] | Activity [13] | Activity [15] | Activity [16] |
| --- | --- | --- | --- | --- | --- | --- | --- | --- | --- | --- | --- | --- | --- | --- | --- | --- |
| inactive | Active | inactive | CCCN(CCC)C(=O)Cc1c(-c2ccc(Cl)cc2)nc2c(NC(=O)CN(Cc3ccccn3)Cc3ccccn3)cccn12 | 13.18% | 28.69% | 0.239 µM | 9.06% | 9.21 µM | 9.02 µM | inactive | 0.27 µM | 1.02 | Active | 49.07% | 2.47% |  |
|  |  |  | CCCN(CCC)C(=O)Cc1c(-c2ccc(Cl)cc2)nc2c(N)cccn12 |  |  | 0.0016 µM |  |  |  |  | 19.7 µM |  |  |  |  | inactive |
